Reference: ChEMBL document CHEMBL1828531, “Pyrazol-3-propanoic acid derivatives as novel inhibitors of leukotriene biosynthesis in human neutrophils” (Eur J Med Chem, 2011)

How the values were obtained:
[1] = biological target: T1, Polyunsaturated fatty acid 5-lipoxygenase (Homo sapiens) (UniProt P09917); assay: Inhibition of 5-Lipoxygenase in arachidonic acid-stimulated human neutrophils assessed as residual activity at 10 uM after 15 mins by HPLC analysis in presence of A23187
T1 sequence (whole entry): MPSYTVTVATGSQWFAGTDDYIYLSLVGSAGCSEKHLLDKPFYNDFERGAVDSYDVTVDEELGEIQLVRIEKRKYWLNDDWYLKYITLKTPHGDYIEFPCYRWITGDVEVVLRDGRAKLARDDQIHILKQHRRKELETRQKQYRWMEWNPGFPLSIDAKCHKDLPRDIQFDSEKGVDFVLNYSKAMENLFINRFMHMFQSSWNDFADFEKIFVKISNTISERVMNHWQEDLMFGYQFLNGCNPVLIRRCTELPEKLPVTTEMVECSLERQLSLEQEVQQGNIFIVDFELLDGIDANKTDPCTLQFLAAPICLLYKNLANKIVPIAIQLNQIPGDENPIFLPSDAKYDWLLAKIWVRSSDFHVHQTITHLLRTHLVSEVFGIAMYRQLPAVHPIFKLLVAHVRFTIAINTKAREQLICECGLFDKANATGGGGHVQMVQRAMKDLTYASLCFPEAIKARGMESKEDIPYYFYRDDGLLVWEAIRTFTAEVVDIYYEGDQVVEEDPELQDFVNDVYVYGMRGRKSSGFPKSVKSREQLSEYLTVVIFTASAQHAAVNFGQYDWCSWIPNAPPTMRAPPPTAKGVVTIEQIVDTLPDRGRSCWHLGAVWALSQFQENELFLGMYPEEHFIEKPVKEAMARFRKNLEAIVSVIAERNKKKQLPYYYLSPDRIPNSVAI
Outline: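 Human neutrophils, 5 × 10^6/mL in PBS/glucose/1 mM CaCl2, preincubated 15 min at RT, then 2.5 µM A23187 plus 20 µM AA for 10 min at 37 °C. Methanol stop, PGB1 internal standard, HPLC of LTB4, its all-trans isomers and 5-H(p)ETE. Residual % versus 0.3% DMSO vehicle, mean ± SEM, n = 3–5. IC50 by linear interpolation from 4–5 concentrations.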

[2] = biological target: Prostaglandin G/H synthase 1 (Homo sapiens, UniProt P23219); assay: Inhibition of COX1-mediated 12-HHT production in human platelet assessed as residual activity at 10 uM after 5 mins by HPLC analysis
Prostaglandin G/H synthase 1, sequence (P23219 whole entry): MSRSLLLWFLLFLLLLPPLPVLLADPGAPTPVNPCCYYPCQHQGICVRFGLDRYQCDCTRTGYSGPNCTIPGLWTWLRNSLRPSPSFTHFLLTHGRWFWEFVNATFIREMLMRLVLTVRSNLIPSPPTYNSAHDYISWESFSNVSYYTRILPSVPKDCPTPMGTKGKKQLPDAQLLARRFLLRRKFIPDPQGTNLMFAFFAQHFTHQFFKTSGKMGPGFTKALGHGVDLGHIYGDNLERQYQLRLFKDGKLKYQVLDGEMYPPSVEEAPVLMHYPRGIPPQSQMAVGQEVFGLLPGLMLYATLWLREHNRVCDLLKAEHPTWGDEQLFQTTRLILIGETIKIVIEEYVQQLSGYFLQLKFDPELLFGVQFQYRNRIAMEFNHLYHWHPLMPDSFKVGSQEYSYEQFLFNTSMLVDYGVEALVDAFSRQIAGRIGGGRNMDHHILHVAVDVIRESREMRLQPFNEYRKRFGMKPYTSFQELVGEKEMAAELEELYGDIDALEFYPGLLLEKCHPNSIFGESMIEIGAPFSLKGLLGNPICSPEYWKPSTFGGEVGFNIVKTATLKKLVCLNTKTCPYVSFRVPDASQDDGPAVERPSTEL
Outline: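 Washed human platelets, 10^8/mL in PBS with 1 mM CaCl2, preincubated with compound 4 min at 4 °C then 1 min at 37 °C. 5 µM AA added for 5 min at 37 °C. Methanol/HCl stop, PGB1 added, 12-HHT by HPLC. Residual activity at 10 µM. IC50 by interpolation from 4–5 concentrations.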

[3] = biological target: T2, Prostaglandin G/H synthase 2 (Homo sapiens) (UniProt P35354); assay: Inhibition of COX2-mediated 6-keto PGF1alpha production in IL1-beta stimulated human A549 cells assessed as residual activity at 10 uM after 10 mins by EIA; assay type: cell-based
T2 sequence (whole entry): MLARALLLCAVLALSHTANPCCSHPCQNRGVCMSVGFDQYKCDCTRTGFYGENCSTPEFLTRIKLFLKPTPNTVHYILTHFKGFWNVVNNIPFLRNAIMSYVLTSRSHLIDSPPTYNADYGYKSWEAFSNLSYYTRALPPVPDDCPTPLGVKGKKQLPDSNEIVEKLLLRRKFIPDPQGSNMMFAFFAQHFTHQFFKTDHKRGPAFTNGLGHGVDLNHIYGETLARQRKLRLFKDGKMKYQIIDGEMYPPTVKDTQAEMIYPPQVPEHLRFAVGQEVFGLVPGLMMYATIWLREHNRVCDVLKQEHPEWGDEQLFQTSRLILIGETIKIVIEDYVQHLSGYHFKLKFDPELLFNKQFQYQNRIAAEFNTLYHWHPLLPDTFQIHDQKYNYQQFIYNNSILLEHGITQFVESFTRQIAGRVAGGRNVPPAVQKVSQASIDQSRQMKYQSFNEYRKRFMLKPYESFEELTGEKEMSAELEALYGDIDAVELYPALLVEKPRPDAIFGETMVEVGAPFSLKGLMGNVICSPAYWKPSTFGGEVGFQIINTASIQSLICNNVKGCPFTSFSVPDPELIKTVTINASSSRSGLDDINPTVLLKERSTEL
Outline: (§1)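 A549 cells stimulated with IL-1β (1 ng/ml) 72 h in DMEM with 2% FCS, trypsinized and washed. 10^6 cells/mL PBS with 1 mM CaCl2 preincubated with compound 10 min at 37 °C. 3 µM AA added for 15 min at 37 °C, stopped on ice. 6-keto PGF1α in supernatant measured by EIA.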

[4] = biological target: T3, Prostaglandin G/H synthase 2 (Homo sapiens, UniProt P35354); assay: Inhibition of COX2-mediated 6-keto PGF1alpha production in IL1-beta stimulated human A549 cells after 10 mins by EIA; assay type: cell-based; outline: as §1
T3 sequence (P35354 whole entry): T2 sequence (whole entry)

[5] = Inhibition of mPGES1-mediated PGE2 production in IL1-beta stimulated human A549 cells after 15 mins; assay type: cell-based; conditions: A549, 0.25 h
Outline: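 Microsomes from IL-1β (1 ng/ml, 72 h) stimulated A549 cells, diluted in 0.1 M potassium phosphate pH 7.4 with 2.5 mM glutathione. Compound or 1% DMSO added, 15 min at 4 °C. Started with 20 µM PGH2 (final), 1 min at 4 °C. Stopped with FeCl2/citric acid containing 11β-PGE2 internal standard. PGE2 by RP-C18 solid-phase extraction and peak integration.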

Activity [1] | Activity [2] | Activity [3] | IC50 [4] | IC50 [5] | Structure (SMILES)
62% | 102% | 78.6% | > 10 µM | > 10 µM | CCOC(=O)C1CCN(C(=O)CCc2cc(-c3ccc(C(F)(F)F)cc3)n(-c3ccc(Cl)nn3)n2)CC1
6.7% | 57.1% | 86.3% | > 10 µM | > 10 µM | CCOC(=O)C1CCN(C(=O)CCc2cc(-c3ccc(C)cc3)n(-c3ccccc3)n2)CC1
13.5% | 21% | 97% | > 10 µM | > 10 µM | Cc1ccc(-c2cc(CCC(=O)N3CCN(Cc4ccc(C(C)(C)C)cc4)CC3)nn2-c2ccccc2)cc1
25.8% | 15.9% | 66.3% | > 10 µM | > 10 µM | CCOC(=O)C1CCN(C(=O)CCc2cc(-c3ccc(C)cc3)n(-c3ccc4ccccc4n3)n2)CC1

Further lines, the compound ahead of its results:

Structure (SMILES) | Activity [1] | Activity [2] | Activity [3] | IC50 [4] | IC50 [5]
Cc1ccc(-c2cc(CCC(=O)Oc3ccc(C(C)C)cc3)nn2-c2ccccc2)cc1 | 20.4% | 10.6% | 111% | > 10 µM | > 10 µM
Cc1ccc(-c2cc(CCC(=O)Oc3ccc(C(C)C)cc3)nn2-c2ccc3ccccc3n2)cc1 | 65.4% |  | 97% | > 10 µM | > 10 µM
Cc1ccc(-c2cc(CCC(=O)N3CCN(Cc4ccc(C(C)(C)C)cc4)CC3)nn2-c2ccc3ccccc3n2)cc1 | 16.4% | 8.2% | 79% | > 10 µM | > 10 µM
Cc1ccc(-c2cc(CCC(=O)Oc3ccc(C(C)C)cc3)nn2-c2ccc(Cl)nn2)cc1 | 46.4% | 51.1% | 99.9% | > 10 µM | > 10 µM
CC(C)(C)c1ccc(CN2CCN(C(=O)CCc3cc(-c4ccc(F)cc4)n(-c4ccc(Cl)nn4)n3)CC2)cc1 | 23.4% | 82.9% | 84.2% | > 10 µM | > 10 µM
